Measurements gathered from unrelated publications.
Lines come from different studies, so protocols differ.
NPSR1: Neuropeptide S receptor (NPSR1, Homo sapiens, UniProt Q6W5P4)
NQO2: Ribosyldihydronicotinamide dehydrogenase [quinone] (NQO2, Homo sapiens, UniProt P16083)
SLC6A2: Sodium-dependent noradrenaline transporter (SLC6A2, Homo sapiens, UniProt P23975)
GRB2: Growth factor receptor-bound protein 2 (GRB2, Homo sapiens, UniProt P62993)
MC4R: Melanocortin receptor 4 (MC4R, Homo sapiens, UniProt P32245)

| Structure (SMILES) | target | test | setting | quantity | result |
| --- | --- | --- | --- | --- | --- |
| COc1cccc(C2c3c(ncn(-c4ccc(-c5ccccc5)cc4)c3=N)Oc3ccc4ccccc4c32)c1 (centres unmarked) | NPSR1 | cAMP, antagonist, TR-FRET | – | IC50 | > 100 µM |
| Cc1cccc(Nc2ccccc2C(=O)O)c1C | NQO2 | enzyme activity, inhibitor, absorbance | – | Ki | > 500 µM |
| Nc1ncnc2c1ncn2[C@@H]1O[C@H](COP(=O)(O)OP(=O)(O)OP(=O)(O)OP(=O)(O)OP(=O)(O)OC[C@H]2O[C@@H](n3cnc4c(N)ncnc43)[C@H](O)[C@@H]2O)[C@@H](O)[C@H]1O | adk (Escherichia coli, UniProt P69441, R131A) | binding, ITC | – | Kd | 0.576 µM |
| CCCCN1CCC(COC(=O)c2ccc(N)c(OCF)c2)CC1 | Muscarinic acetylcholine receptor M5 (CHRM5, Homo sapiens, UniProt P08912) | cell-free assay, radioligand | – | Ki | > 10 µM |
| COc1ccc(C2c3c(n(CCCc4ccccc4)cnc3=N)Oc3ccc4ccccc4c32)cc1OC (centres unmarked) | NPSR1 | cAMP, antagonist, TR-FRET | – | IC50 | 24.4 µM |
| Cc1cnc(-c2ccc(-c3ccc(NC(=O)Nc4c(F)cc(F)cc4F)cc3F)c3c2C(=O)NC3)[nH]1 | Dual specificity mitogen-activated protein kinase kinase 5 (MAP2K5, Homo sapiens, UniProt Q13163) | binding, competition with immobilised ligand | – | Kd | 0.0008 µM |
| CC(C)(C)OC(=O)Nc1ncnc2c1C(c1ccccc1)c1c(ccc3ccccc13)O2 (centres unmarked) | NPSR1 | cAMP, antagonist, TR-FRET | – | IC50 | 12.2 µM |
| Nc1ncnc2c1ncn2[C@@H]1O[C@H](COP(=O)(O)OP(=O)(O)OP(=O)(O)O)[C@@H](O)[C@H]1O | dnaA (Escherichia coli, UniProt P03004) | binding | – | Kd | 0.04 µM |
| O=C(O)Cc1ccccc1Nc1c(Cl)cccc1Cl | NQO2 | enzyme activity, inhibitor | – | Ki | > 1000 µM |
| CNC(=O)[C@@]12C[C@@H]1[C@@H](n1cnc3c(NC4CC4c4ccccc4)nc(C#Cc4ccccc4)nc31)[C@H](O)[C@@H]2O (mixture of isomers) | SLC6A2 | ligand displacement, radioligand | – | Ki | 2.31 µM |
| COc1ccc(C2c3c(N)nc(Cc4ccccc4)nc3Oc3ccc4ccccc4c32)cc1OC (centres unmarked) | NPSR1 | cAMP, antagonist, TR-FRET | – | IC50 | 77.2 µM |
| CC(C)C[C@H](NC(=O)[C@H](Cc1c[nH]cn1)NC(=O)[C@H](CCCNC(=N)N)NC(=O)[C@H](CCCNC(=N)N)NC(=O)[C@@H](NC(=O)CNC(=O)[C@H](Cc1c[nH]cn1)NC(=O)[C@@H]1CCCN1C(=O)[C@H](CO)NC(=O)[C@@H]1CCCN1)[C@@H](C)O)C(=O)N1CCC[C@H]1C(=O)N[C@@H](CO)C(=O)N1CCC[C@H]1C(=O)N1CCC[C@H]1C(=O)O | GRB2 | binding, NMR | pH 7.6 | Kd | 400 µM |
| NC(=O)N1c2ccccc2C=Cc2ccccc21 | NQO2 | enzyme activity, inhibitor | – | Ki | > 500 µM |
| CC(C)(C)c1cc(CN(C(=O)CN(Cc2ccc(Cl)cc2)S(=O)(=O)c2c(F)c(F)c(F)c(F)c2F)c2ccc(C(=O)O)c(O)c2)cc(C(C)(C)C)c1 | Signal transducer and activator of transcription 1-alpha/beta (STAT1, Homo sapiens, UniProt P42224) | cell-free assay, FP | – | Ki | > 60 µM |
| CC(C)[C@@H](CC[C@@H](C)[C@H]1CC[C@H]2[C@@H]3[C@H](O)C[C@H]4C[C@@H](NCCCNCCCCNCCCN)CC[C@]4(C)[C@H]3CC[C@]12C)OS(=O)(=O)O | Tyrosine-protein phosphatase non-receptor type 12 (PTPN12, Homo sapiens, UniProt Q05209) | enzyme activity, inhibitor | – | Ki | 40 µM |
| CCCOC(=O)[C@@]12C[C@@H]1[C@@H](n1cnc3c(NC)nc(C#Cc4ccc(Cl)s4)nc31)[C@H](O)[C@@H]2O | SLC6A2 | ligand displacement, radioligand | cell membranes | Ki | > 10 µM |
| O=c1ccc2ccccc2o1 | GRB2 | binding, fluorescence | – | Kd | 5.56 µM |
| CCN(CC)Cc1cc(Nc2ccnc3cc(Cl)ccc23)ccc1O | NQO2 | enzyme activity, inhibitor | – | Ki | 160 µM |
| N=c1c2c(ncn1CCc1ccccc1)Oc1ccc3ccccc3c1C2c1ccccc1 (centres unmarked) | NPSR1 | cAMP, antagonist, TR-FRET | – | IC50 | 4.87 µM |
| CC[C@H](C)[C@H](NC(=O)CN)C(=O)N[C@H](C(=O)N[C@@H](CC(N)=O)C(=O)N[C@H](C(=O)N[C@@H](CC(C)C)C(=O)N[C@@H](CCC(N)=O)C(=O)N[C@@H](CCCCN)C(=O)N[C@@H](Cc1ccc(O)cc1)C(=O)N[C@@H](Cc1ccc(O)cc1)C(=O)N[C@@H](CO)C(=O)N[C@@H](CCCNC(=N)N)C(=O)N[C@H](C(=O)N[C@@H](CCCNC(=N)N)C(=O)NCC(=O)NCC(=O)N[C@@H](CCCNC(=N)N)C(=O)N[C@@H](CO)C(=O)N[C@@H](C)C(=O)N[C@H](C(=O)N[C@@H](CC(C)C)C(=O)N[C@@H](CO)C(=O)N[C@H]1CSSC[C@@H](C(=O)N[C@@H](CCCNC(=N)N)C(=O)N[C@@H](CCCNC(=N)N)C(=O)N[C@@H](CCCCN)C(=O)N[C@@H](CCCCN)C(N)=O)NC(=O)[C@H](CO)NC(=O)[C@H](CCCCN)NC(=O)[C@H](CCCNC(=N)N)NC(=O)CNC(=O)[C@H](CCCNC(=N)N)NC(=O)[C@H]([C@@H](C)O)NC(=O)[C@H](CO)NC(=O)[C@H](CO)NC(=O)[C@H](CCCCN)NC(=O)CNC(=O)[C@H]([C@@H](C)CC)NC(=O)[C@H](CCC(N)=O)NC(=O)[C@H](CCC(=O)O)NC(=O)[C@H](CCC(=O)O)NC(=O)[C@H](CCCCN)NC(=O)[C@@H]2CCCN2C(=O)[C@H](CC(C)C)NC1=O)C(C)C)C(C)C)[C@@H](C)O)[C@@H](C)CC | MC4R | ligand displacement in cells | – | Ki | 0.292 µM |
| O=C(NCc1ccccc1)Nc1ncnc2c1C(c1ccccc1)c1c(ccc3ccccc13)O2 (centres unmarked) | NPSR1 | calcium signal, antagonist | – | IC50 | > 30 µM |
| CCOC(=O)c1ccccc1 | Or67a (Drosophila melanogaster, UniProt Q9VT08) | binding, MST | – | Kd | ~0.5 µM |
| COc1ccc(C2c3ccc(OCc4ccccc4)cc3Oc3ncn(CCN4CCOCC4)c(=N)c32)cc1OC (centres unmarked) | NPSR1 | calcium signal, antagonist | – | IC50 | > 30 µM |
| Cc1c(S(=O)(=O)O)oc2c1C(=O)C(=O)c1c-2ccc2c1CCCC2(C)C | Cholinesterase (BCHE, Homo sapiens, UniProt P06276) | enzyme activity, inhibitor | – | Ki | > 100 µM |
| COc1cccc(C2c3c(ncn(Cc4cccs4)c3=N)Oc3ccc4ccccc4c32)c1 (centres unmarked) | NPSR1 | cAMP, antagonist, TR-FRET | – | IC50 | 19.4 µM |
| CCCC[C@H](NC(=O)[C@H](CO)NC(=O)[C@H](Cc1ccc(O)cc1)NC(=O)[C@H](CO)NC(C)=O)C(=O)N[C@@H](CCC(=O)O)C(=O)N[C@@H](Cc1c[nH]cn1)C(=O)N[C@@H](C)C(=O)N[C@@H](CCCNC(=N)N)C(=O)N[C@@H](Cc1c[nH]c2ccccc12)C(=O)NCC(=O)N[C@@H](CCCCN)C(=O)N1CCC[C@H]1C(=O)N[C@H](C(=O)NCC(=O)N[C@@H](CCCCN)C(=O)N[C@@H](CCCCN)C(=O)N[C@@H](CCCNC(=N)N)C(N)=O)C(C)C | MC4R | ligand displacement in cells, radioligand | – | Ki | > 1 µM |
